Target: G protein-activated inward rectifier potassium channel 4 (Homo sapiens) + G protein-activated inward rectifier potassium channel 1 (Homo sapiens) (UniProt P48544+P48549)
Experiment: activation of GIRK1/4-mediated thallium influx – cell-based, HEK-293 hGIRK1/4, thallium flux, FluoZin-2, concentration-response, dose response (AID 623975)
Conditions: HEK-293 hGIRK1/4, thallium flux FluoZin-2 fluorescence
How it was run: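 test system = HEK-293 line stably expressing hGIRK1/4 | also added = thallium stimulus at pH 7.4 with EC20 glutamate | schedule = FluoZin-2 AM dye loading ~60 min at room temperature, compound pretreatment 4 min | measured by = thallium-flux fluorescence with FluoZin-2 AM dye, F/F0 traces | repeats = triplicate wells per concentration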

G protein-activated inward rectifier potassium channel 4 (Homo sapiens) + G protein-activated inward rectifier potassium channel 1 (Homo sapiens), sequence (P48544 whole entry, looked up): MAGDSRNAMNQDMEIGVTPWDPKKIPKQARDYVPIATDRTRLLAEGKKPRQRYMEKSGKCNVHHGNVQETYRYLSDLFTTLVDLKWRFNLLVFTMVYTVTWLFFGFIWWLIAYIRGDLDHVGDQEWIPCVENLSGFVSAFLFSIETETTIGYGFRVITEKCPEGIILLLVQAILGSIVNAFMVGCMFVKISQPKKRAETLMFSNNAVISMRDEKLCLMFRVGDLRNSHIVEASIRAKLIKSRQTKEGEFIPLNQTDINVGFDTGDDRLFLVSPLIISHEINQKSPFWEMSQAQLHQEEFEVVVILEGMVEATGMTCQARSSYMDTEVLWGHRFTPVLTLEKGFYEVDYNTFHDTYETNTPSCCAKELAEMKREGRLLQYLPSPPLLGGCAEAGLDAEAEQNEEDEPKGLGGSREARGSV
G protein-activated inward rectifier potassium channel 4 (Homo sapiens) + G protein-activated inward rectifier potassium channel 1 (Homo sapiens), sequence (P48549 whole entry, looked up): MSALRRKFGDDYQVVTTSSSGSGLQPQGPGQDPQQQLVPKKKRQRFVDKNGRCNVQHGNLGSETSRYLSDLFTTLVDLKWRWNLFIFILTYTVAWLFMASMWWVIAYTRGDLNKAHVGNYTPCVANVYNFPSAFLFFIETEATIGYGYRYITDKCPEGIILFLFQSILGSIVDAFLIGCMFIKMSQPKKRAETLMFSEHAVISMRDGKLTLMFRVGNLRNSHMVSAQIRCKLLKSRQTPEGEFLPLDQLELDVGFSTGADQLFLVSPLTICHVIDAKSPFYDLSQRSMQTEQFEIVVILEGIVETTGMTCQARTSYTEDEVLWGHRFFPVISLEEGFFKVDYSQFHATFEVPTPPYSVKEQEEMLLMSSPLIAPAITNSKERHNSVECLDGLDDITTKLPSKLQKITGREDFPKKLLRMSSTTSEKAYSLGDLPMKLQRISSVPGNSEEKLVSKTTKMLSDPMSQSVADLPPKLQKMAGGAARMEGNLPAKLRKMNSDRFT

## Cc1cc(NC(=O)Nc2ccc(F)c(F)c2)n(-c2ccccc2)n1
  EC50: 1.12 µM

Reference: PubChem BioAssay AID623975 (Vanderbilt High Throughput Screening Facility, 2012)
